Data from ChEMBL document CHEMBL3352023, “C-terminal residue optimization and fragment merging: discovery of a potent Peptide-hybrid inhibitor of dengue protease” (ACS Med Chem Lett, 2014).
The source made the active and inactive calls. The rule behind the calls is not given here. Square brackets hold non-standard residues; d marks the D form. Peptide text beside a SMILES is read from it. * marks the point of attachment. ξ: configuration not given here. Phe(4-NO2) = N[C@@H](Cc1ccc([N+](=O)[O-])cc1)C(=O)O; Phe(4-CN) = N#Cc1ccc(C[C@H](N)C(=O)O)cc1; 2Pal = N[C@@H](Cc1ccccn1)C(=O)O; 3Pal = N[C@@H](Cc1cccnc1)C(=O)O; Cha = N[C@@H](CC1CCCCC1)C(=O)O; Phg = N[C@H](C(=O)O)c1ccccc1; Tle = CC(C)(C)[C@H](N)C(=O)O; ξTic = O=C(O)C1Cc2ccccc2CN1; ξChg = NC(C(=O)O)C1CCCCC1; 3Abz = Nc1cccc(C(=O)O)c1; 4Abz = Nc1ccc(C(=O)O)cc1; Nva = CCC[C@H](N)C(=O)O; 2Abz = Nc1ccccc1C(=O)O; ξPip = O=C(O)C1CCCCN1; ξPra = C#CCC(N)C(=O)O; Aib = CC(C)(N)C(=O)O; Bz = O=C(c1ccccc1)*; βAla = NCCC(=O)O

Legend:
[1] = biological target: Genome polyprotein (dengue virus type 2) (UniProt P12823); experiment: Inhibition of Dengue virus serotype 2 NS2B-NS3 protease at 50 uM by homogeneous fluorimetric assay
Genome polyprotein [2] = biological target: Genome polyprotein (dengue virus type 2, UniProt P12823); experiment: Inhibition of Dengue virus serotype 2 NS2B-NS3 protease by homogeneous fluorimetric assay
[3] = biological target: Genome polyprotein (West Nile virus) (UniProt P06935); experiment: Inhibition of West Nile virus […] NS2B-NS3 protease at 50 uM by homogeneous fluorimetric assay
Genome polyprotein (West Nile virus), sequence (P06935 whole entry): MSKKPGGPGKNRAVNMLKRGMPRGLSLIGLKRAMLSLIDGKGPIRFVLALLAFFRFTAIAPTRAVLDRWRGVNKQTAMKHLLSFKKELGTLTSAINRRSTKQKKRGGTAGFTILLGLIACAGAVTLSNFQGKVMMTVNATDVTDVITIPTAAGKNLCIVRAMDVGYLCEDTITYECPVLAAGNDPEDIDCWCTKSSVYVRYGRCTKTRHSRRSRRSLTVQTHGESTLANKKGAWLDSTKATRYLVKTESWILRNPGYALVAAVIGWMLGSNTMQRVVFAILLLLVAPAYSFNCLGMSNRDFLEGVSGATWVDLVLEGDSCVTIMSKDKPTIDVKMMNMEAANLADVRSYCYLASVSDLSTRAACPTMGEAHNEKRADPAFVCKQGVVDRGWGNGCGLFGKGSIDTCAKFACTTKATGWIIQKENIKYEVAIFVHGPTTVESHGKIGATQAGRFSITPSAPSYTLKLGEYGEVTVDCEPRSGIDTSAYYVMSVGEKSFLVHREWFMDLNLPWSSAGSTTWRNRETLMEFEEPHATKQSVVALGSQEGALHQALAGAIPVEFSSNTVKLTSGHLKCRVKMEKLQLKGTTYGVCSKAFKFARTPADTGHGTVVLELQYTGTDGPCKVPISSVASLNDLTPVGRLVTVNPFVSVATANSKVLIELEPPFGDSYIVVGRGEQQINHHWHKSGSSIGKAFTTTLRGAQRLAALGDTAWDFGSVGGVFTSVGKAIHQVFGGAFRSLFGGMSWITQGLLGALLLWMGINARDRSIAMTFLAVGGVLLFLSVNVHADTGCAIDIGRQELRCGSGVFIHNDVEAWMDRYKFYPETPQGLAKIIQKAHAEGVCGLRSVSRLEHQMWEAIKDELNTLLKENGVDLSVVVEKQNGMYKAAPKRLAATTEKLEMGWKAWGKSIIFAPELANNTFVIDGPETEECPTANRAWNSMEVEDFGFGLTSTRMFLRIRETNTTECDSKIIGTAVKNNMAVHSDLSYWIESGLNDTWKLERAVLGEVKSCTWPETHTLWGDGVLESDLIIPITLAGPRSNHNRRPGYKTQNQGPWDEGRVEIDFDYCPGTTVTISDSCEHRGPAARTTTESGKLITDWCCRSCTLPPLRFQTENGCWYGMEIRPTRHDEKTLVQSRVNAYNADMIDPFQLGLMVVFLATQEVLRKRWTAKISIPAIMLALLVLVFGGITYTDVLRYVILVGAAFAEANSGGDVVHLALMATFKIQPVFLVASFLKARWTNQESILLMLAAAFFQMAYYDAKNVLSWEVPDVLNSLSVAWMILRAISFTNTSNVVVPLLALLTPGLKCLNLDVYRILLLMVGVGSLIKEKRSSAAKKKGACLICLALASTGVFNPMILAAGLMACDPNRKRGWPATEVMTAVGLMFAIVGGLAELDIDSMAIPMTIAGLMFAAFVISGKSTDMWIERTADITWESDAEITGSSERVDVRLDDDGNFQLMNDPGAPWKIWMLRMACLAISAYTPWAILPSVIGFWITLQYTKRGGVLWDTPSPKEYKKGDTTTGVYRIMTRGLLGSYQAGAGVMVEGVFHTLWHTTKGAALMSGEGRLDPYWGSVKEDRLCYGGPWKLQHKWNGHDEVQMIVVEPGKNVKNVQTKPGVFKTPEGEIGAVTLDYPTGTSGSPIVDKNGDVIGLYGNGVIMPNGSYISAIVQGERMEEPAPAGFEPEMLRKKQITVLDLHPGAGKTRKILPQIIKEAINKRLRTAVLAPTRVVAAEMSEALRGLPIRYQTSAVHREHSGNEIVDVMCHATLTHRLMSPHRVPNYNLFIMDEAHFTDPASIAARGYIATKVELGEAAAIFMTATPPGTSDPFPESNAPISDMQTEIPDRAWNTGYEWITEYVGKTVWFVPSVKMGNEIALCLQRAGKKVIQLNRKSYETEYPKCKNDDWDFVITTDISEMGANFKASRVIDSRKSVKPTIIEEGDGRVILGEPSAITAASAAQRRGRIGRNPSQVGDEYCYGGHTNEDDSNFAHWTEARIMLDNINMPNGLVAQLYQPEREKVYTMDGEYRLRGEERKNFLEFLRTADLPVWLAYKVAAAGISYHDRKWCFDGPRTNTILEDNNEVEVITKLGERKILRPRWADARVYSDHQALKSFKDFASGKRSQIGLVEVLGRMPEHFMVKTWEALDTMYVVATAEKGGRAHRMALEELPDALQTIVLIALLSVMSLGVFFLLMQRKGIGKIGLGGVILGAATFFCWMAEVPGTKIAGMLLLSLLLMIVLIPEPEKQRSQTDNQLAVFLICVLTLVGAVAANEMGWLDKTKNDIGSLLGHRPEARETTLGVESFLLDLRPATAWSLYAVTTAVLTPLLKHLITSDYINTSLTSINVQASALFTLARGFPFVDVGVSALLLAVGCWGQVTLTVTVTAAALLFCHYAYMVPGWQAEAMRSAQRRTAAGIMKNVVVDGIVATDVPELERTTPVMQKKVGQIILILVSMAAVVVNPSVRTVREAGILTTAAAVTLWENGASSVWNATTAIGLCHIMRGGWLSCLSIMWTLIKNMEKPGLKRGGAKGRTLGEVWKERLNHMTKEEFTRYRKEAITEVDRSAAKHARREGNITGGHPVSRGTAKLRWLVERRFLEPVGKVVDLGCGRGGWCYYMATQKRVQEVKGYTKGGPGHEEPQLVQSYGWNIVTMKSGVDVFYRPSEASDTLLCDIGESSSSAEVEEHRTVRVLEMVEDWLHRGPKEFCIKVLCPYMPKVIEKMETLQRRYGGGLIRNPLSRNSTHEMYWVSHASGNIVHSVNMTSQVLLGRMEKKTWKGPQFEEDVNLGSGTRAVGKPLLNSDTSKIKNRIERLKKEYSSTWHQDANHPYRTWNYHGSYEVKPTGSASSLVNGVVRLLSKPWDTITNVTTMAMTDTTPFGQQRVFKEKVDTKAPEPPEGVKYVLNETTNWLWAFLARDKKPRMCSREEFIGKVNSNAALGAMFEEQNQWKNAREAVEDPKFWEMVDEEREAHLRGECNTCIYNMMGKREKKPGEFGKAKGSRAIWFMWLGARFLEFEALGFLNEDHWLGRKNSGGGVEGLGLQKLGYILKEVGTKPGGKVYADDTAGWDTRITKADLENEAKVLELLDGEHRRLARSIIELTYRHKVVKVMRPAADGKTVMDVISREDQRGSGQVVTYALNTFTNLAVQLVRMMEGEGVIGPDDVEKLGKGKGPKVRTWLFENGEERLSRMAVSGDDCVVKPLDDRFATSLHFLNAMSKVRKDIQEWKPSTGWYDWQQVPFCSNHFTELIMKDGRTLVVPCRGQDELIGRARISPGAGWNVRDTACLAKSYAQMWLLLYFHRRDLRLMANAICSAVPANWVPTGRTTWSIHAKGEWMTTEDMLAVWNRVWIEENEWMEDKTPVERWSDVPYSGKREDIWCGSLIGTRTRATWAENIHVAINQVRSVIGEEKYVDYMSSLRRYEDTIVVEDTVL
Procedure, shortened: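 WNV NS2B-NS3 protease percent inhibition, homogeneous fluorimetric assay: enzyme 150 nM, inhibitor 50 μM, substrate 50 μM (Km = 212 μM); triplicate, SD below 10%.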

[4] = biological target: Prothrombin (Homo sapiens) (UniProt P00734); experiment: Inhibition of thrombin (unknown origin) at 25 uM by homogeneous fluorimetric assay
Genome polyprotein [5] = biological target: Genome polyprotein (West Nile virus, UniProt P06935); experiment: Inhibition of West Nile virus […] NS2B-NS3 protease by homogeneous fluorimetric assay
Genome polyprotein (West Nile virus, UniProt P06935), sequence (P06935 1371-1501 limits assumed): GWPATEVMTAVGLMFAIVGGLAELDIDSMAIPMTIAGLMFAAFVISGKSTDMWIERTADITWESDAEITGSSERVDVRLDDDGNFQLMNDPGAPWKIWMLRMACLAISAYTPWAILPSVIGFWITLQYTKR
Genome polyprotein (West Nile virus, UniProt P06935), sequence (P06935 1502-2120 limits assumed): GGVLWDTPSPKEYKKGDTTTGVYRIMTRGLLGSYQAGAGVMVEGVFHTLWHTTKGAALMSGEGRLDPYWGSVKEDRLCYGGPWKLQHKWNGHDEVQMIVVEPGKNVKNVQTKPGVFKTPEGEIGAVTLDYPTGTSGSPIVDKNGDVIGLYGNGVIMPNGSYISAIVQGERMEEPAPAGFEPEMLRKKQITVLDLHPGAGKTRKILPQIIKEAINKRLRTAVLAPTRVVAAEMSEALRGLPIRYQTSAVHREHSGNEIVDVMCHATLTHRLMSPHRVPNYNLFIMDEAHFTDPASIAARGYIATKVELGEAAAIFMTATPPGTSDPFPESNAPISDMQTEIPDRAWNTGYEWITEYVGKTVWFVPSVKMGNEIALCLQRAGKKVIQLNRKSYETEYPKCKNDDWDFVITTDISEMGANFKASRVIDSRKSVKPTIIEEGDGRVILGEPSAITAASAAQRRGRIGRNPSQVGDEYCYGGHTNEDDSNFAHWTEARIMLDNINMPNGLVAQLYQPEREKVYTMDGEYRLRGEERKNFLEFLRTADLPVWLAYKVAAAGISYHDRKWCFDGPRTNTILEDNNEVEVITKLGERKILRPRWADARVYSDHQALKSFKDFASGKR

Structure (SMILES) | inhibition [1] | IC50 (Genome polyprotein [2]) | inhibition [3] | inhibition [4] | IC50 (Genome polyprotein [5]) | Ki (Genome polyprotein [5])
CCCC[C@H](NC(=O)[C@H](CCCCN)NC(=O)[C@H](CCCNC(=N)N)NC(=O)c1ccc(/C=C(\C#N)C(=O)NC2CC2)cc1)C(N)=O | 88.5% | 5.3 µM | 28% | – | – | –
CCCC[C@@H](NC(=O)[C@H](CCCCN)NC(=O)[C@H](CCCNC(=N)N)NC(=O)c1ccccc1)C(N)=O | 72.7% | 14.1 µM | 16.1% | 4.9% | – | –
N#C/C(=C\c1ccc(C(=O)N[C@@H](CCCNC(=N)N)C(=O)N[C@@H](CCCCN)C(=O)NC(C(N)=O)c2ccccc2)cc1)C(=O)NC1CC1 (stereo partly specified) | 98.6% | 1.3 µM | 90.2% | 5.6% | – | –
N#C/C(=C\c1ccc(C(=O)N[C@@H](CCCNC(=N)N)C(=O)N[C@@H](CCCCN)C(=O)N2Cc3ccccc3CC2C(N)=O)cc1)C(=O)NC1CC1 (stereo partly specified) | 59.2% | 24.9 µM | 38.3% | inactive | – | –
N=C(N)NCCC[C@H](NC(=O)c1ccc(/C=C2\SC(=O)N(C3CCCC3)C2=O)cc1)C(=O)N[C@@H](CCCCN)C(=O)N1Cc2ccccc2CC1C(N)=O (stereo partly specified) | 85.7% | 10.5 µM | 49.4% | 7.6% | – | –
N=C(N)NCCC[C@H](NC(=O)c1ccccc1)C(=O)N[C@@H](CCCCN)C(=O)NCC(N)=O (Bz-Arg-Lys-Gly-NH2) | 70.4% | 21 µM | 44.6% | 3.5% | – | –
CSCC[C@H](NC(=O)[C@H](CCCCN)NC(=O)[C@H](CCCNC(=N)N)NC(=O)c1ccccc1)C(N)=O (Bz-Arg-Lys-Met-NH2) | 45% | 47.5 µM | 11.8% | 6.2% | – | –
N=C(N)NCCC[C@H](NC(=O)c1ccccc1)C(=O)N[C@@H](CCCCN)C(=O)N[C@@H](Cc1c[nH]c2ccccc12)C(N)=O (Bz-Arg-Lys-Trp-NH2) | 74.1% | 17.6 µM | 32.8% | inactive | – | –
N=C(N)NCCC[C@H](NC(=O)c1ccccc1)C(=O)N[C@@H](CCCCN)C(=O)Nc1ccccc1C(N)=O (Bz-Arg-Lys-[2Abz]-NH2) | 62% | 15.8 µM | 8.7% | 6.4% | – | –
N=C(N)NCCC[C@H](NC(=O)c1ccccc1)C(=O)N[C@@H](CCCCN)C(=O)N[C@@H](Cc1cccnc1)C(N)=O (Bz-Arg-Lys-[3Pal]-NH2) | 61.3% | 30.1 µM | 12.5% | inactive | – | –
N=C(N)NCCC[C@H](NC(=O)c1ccccc1)C(=O)N[C@@H](CCCCN)C(=O)Nc1ccc(C(N)=O)cc1 (Bz-Arg-Lys-[4Abz]-NH2) | 27.5% | 92.2 µM | 17.9% | 9.2% | – | –
N=C(N)NCCC[C@H](NC(=O)c1ccccc1)C(=O)N[C@@H](CCCCN)C(=O)N[C@@H](CC1CCCCC1)C(N)=O (Bz-Arg-Lys-[Cha]-NH2) | 80% | 8.2 µM | 19.1% | inactive | – | –
CCC[C@H](NC(=O)[C@H](CCCCN)NC(=O)[C@H](CCCNC(=N)N)NC(=O)c1ccccc1)C(N)=O (Bz-Arg-Lys-[Nva]-NH2) | 62% | 25.2 µM | 8.5% | inactive | – | –
N#Cc1ccc(C[C@H](NC(=O)[C@H](CCCCN)NC(=O)[C@H](CCCNC(=N)N)NC(=O)c2ccccc2)C(N)=O)cc1 (Bz-Arg-Lys-[Phe(4-CN)]-NH2) | 71.7% | 14.4 µM | 15.9% | inactive | – | –
N=C(N)NCCC[C@H](NC(=O)c1ccccc1)C(=O)N[C@@H](CCCCN)C(=O)N[C@@H](Cc1ccc([N+](=O)[O-])cc1)C(N)=O (Bz-Arg-Lys-[Phe(4-NO2)]-NH2) | 66.6% | 17.5 µM | 21.3% | inactive | – | –
N=C(N)NCCC[C@H](NC(=O)c1ccccc1)C(=O)N[C@@H](CCCCN)C(=O)N[C@H](C(N)=O)c1ccccc1 (Bz-Arg-Lys-[Phg]-NH2) | 95% | 3.3 µM | 39.3% | inactive | 58 µM | 49 µM
CC(C)(C)[C@H](NC(=O)[C@H](CCCCN)NC(=O)[C@H](CCCNC(=N)N)NC(=O)c1ccccc1)C(N)=O (Bz-Arg-Lys-[Tle]-NH2) | 18.8% | 137 µM | 11.7% | inactive | – | –
N=C(N)NCCC[C@H](NC(=O)c1ccccc1)C(=O)N[C@@H](CCCCN)C(=O)NCCC(N)=O (Bz-Arg-Lys-[βAla]-NH2) | 32.9% | 109 µM | 19.8% | inactive | – | –
N=C(N)NCCC[C@H](NC(=O)c1ccccc1)C(=O)N[C@@H](CCCCN)C(=O)N1Cc2ccccc2CC1C(N)=O (stereo partly drawn) (Bz-Arg-Lys-[ξTic]-NH2) | 41.6% | 65.8 µM | 17.8% | inactive | – | –

Next, values leading:

inhibition [1] | IC50 (Genome polyprotein [2]) | inhibition [3] | inhibition [4] | IC50 (Genome polyprotein [5]) | Ki (Genome polyprotein [5]) | Structure (SMILES)
68.1% | 13.3 µM | 7.7% | – | – | – | CCCC[C@H](NC(=O)[C@H](CCCCN)NC(=O)[C@H](CCCNC(=N)N)NC(=O)c1ccccc1)C(N)=O
98.2% | 2.5 µM | 51.8% | – | – | – | CCCC[C@H](NC(=O)[C@H](CCCCN)NC(=O)[C@H](CCCNC(=N)N)NC(=O)c1ccc(/C=C2\SC(=O)N(C3CCCC3)C2=O)cc1)C(N)=O
32.5% | 57.6 µM | 26.7% | 5% | – | – | CC(C)(C)[C@H](NC(=O)[C@H](CCCCN)NC(=O)[C@H](CCCNC(=N)N)NC(=O)c1ccc(/C=C(\C#N)C(=O)NC2CC2)cc1)C(N)=O
60.6% | 29.8 µM | 28% | 10.2% | – | – | CC(C)(C)[C@H](NC(=O)[C@H](CCCCN)NC(=O)[C@H](CCCNC(=N)N)NC(=O)c1ccc(/C=C2\SC(=O)N(C3CCCC3)C2=O)cc1)C(N)=O
46.6% | 35.6 µM | 26% | 7.2% | – | – | C[C@H](NC(=O)[C@H](CCCCN)NC(=O)[C@H](CCCNC(=N)N)NC(=O)c1ccccc1)C(N)=O (Bz-Arg-Lys-Ala-NH2)
56.6% | 28.2 µM | 14.9% | 4.6% | – | – | CC[C@H](C)[C@H](NC(=O)[C@H](CCCCN)NC(=O)[C@H](CCCNC(=N)N)NC(=O)c1ccccc1)C(N)=O (Bz-Arg-Lys-Ile-NH2)
63.2% | 22.7 µM | 18.4% | 5.9% | – | – | CC(C)C[C@H](NC(=O)[C@H](CCCCN)NC(=O)[C@H](CCCNC(=N)N)NC(=O)c1ccccc1)C(N)=O (Bz-Arg-Lys-Leu-NH2)
80.7% | 11.9 µM | 18.2% | 7.2% | – | – | N=C(N)NCCC[C@H](NC(=O)c1ccccc1)C(=O)N[C@@H](CCCCN)C(=O)N[C@@H](Cc1ccccc1)C(N)=O (Bz-Arg-Lys-Phe-NH2)
20% | 192 µM | 3.6% | inactive | – | – | N=C(N)NCCC[C@H](NC(=O)c1ccccc1)C(=O)N[C@@H](CCCCN)C(=O)N1CCC[C@H]1C(N)=O (Bz-Arg-Lys-Pro-NH2)
57.9% | 30.1 µM | 21.9% | 6.2% | – | – | N=C(N)NCCC[C@H](NC(=O)c1ccccc1)C(=O)N[C@@H](CCCCN)C(=O)N[C@@H](CO)C(N)=O (Bz-Arg-Lys-Ser-NH2)
32.1% | 98.6 µM | 16.5% | inactive | – | – | C[C@@H](O)[C@H](NC(=O)[C@H](CCCCN)NC(=O)[C@H](CCCNC(=N)N)NC(=O)c1ccccc1)C(N)=O (Bz-Arg-Lys-Thr-NH2)
82.3% | 7.4 µM | 12.9% | 7.9% | – | – | N=C(N)NCCC[C@H](NC(=O)c1ccccc1)C(=O)N[C@@H](CCCCN)C(=O)N[C@@H](Cc1ccc(O)cc1)C(N)=O (Bz-Arg-Lys-Tyr-NH2)
60% | 28.8 µM | 18.3% | 4.9% | – | – | CC(C)[C@H](NC(=O)[C@H](CCCCN)NC(=O)[C@H](CCCNC(=N)N)NC(=O)c1ccccc1)C(N)=O (Bz-Arg-Lys-Val-NH2)
53% | 44.3 µM | 9.8% | inactive | – | – | N=C(N)NCCC[C@H](NC(=O)c1ccccc1)C(=O)N[C@@H](CCCCN)C(=O)N[C@@H](Cc1ccccn1)C(N)=O (Bz-Arg-Lys-[2Pal]-NH2)
27% | 96.6 µM | 23% | 5.6% | – | – | N=C(N)NCCC[C@H](NC(=O)c1ccccc1)C(=O)N[C@@H](CCCCN)C(=O)Nc1cccc(C(N)=O)c1 (Bz-Arg-Lys-[3Abz]-NH2)
55% | 46.7 µM | 13.7% | inactive | – | – | CC(C)(NC(=O)[C@H](CCCCN)NC(=O)[C@H](CCCNC(=N)N)NC(=O)c1ccccc1)C(N)=O (Bz-Arg-Lys-[Aib]-NH2)
71.7% | 17.4 µM | 12.1% | inactive | – | – | N=C(N)NCCC[C@H](NC(=O)c1ccccc1)C(=O)N[C@@H](CCCCN)C(=O)NC(C(N)=O)C1CCCCC1 (stereo partly drawn) (Bz-Arg-Lys-[ξChg]-NH2)
13.7% | 159 µM | 12.1% | inactive | – | – | N=C(N)NCCC[C@H](NC(=O)c1ccccc1)C(=O)N[C@@H](CCCCN)C(=O)N1CCCCC1C(N)=O (stereo partly drawn) (Bz-Arg-Lys-[ξPip]-NH2)
72.5% | 17.5 µM | 14.3% | 5.2% | – | – | C#CCC(NC(=O)[C@H](CCCCN)NC(=O)[C@H](CCCNC(=N)N)NC(=O)c1ccccc1)C(N)=O (stereo partly drawn) (Bz-Arg-Lys-[ξPra]-NH2)
